# Data published in ChEMBL document CHEMBL1154274, “Oligomeric formylpeptide activity on human neutrophils” (2009).
# Activity calls are given as the source filed them. The rule behind the calls is not given here.
# Experiments:
# [1] = Activation of cellular function of cytochalasin B-pretreated human neutrophils assessed as maximal induction of lysozyme release at 10 uM after 15 mins by microplate-based assay; type: functional, cell-based; conditions: Neutrophil
# How it was run: (§1)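 Neutrophils from heparinized peripheral blood of fasting healthy donors (dextran sedimentation, Ficoll-Paque, hypotonic NH4Cl lysis), resuspended in KRPG pH 7.4 with 1 mM MgCl2 and CaCl2. Pre-incubated with cytochalasin B for 15 min at 37 °C, then given peptide (final 10^-10 to 10^-4 M) for 15 min at 37 °C. After centrifugation, lysozyme was read by Micrococcus lysodeikticus lysis rate at 465 nm, as net % of Triton X-100 total. Five experiments, duplicate.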
# [2] = Activation of cellular function of cytochalasin B-pretreated human neutrophils assessed as induction of superoxide anion production at 10 uM by microplate-based assay; type: functional, cell-based; conditions: Neutrophil
# How it was run: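 Microplate ferricytochrome c reduction, superoxide dismutase-inhibitable, in KRPG. Wells held 4 × 10^5 neutrophils and 100 nmol cytochrome c. Cells were pre-incubated with cytochalasin B for 5 min. Peptide (10^-10 to 10^-4 M) was added at zero time at 37 °C. A550 minus A468 was converted to nmol O2− using ε 18.5 mM^-1 cm^-1. Five experiments, duplicate.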
# [3] = Activation of cellular function of human neutrophils assessed as chemotactic index at 0.000001 to 10 uM; type: functional, cell-based; conditions: Neutrophil
# How it was run: (§2)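 48-well microchemotaxis chamber with peptide in the lower compartment, diluted from 10^-2 M DMSO stock into KRPG with 1 mg/mL BSA; tested 10^-12 to 10^-5 M. Filter migration was scored by the leading-front method. Chemotactic index = (migration to attractant − migration to buffer)/migration to buffer. Five experiments, duplicate.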
# [4] = Activation of cellular function of human neutrophils assessed as induction of chemotactic activity at 0.01 uM; type: functional, cell-based; conditions: Neutrophil; how it was run: as §2
# [5] = Activation of cellular function of cytochalasin B-pretreated human neutrophils assessed as induction of lysozyme release at 1 uM after 15 mins by microplate-based assay; type: functional, cell-based; conditions: Neutrophil; how it was run: as §1
# Neutrophil = assay: Ratio of compound to fMLP-OMe potency for induction of chemotactic activity in human neutrophils; type: functional
# [6] = Activation of cellular function of human neutrophils assessed as chemotactic index at 0.01 uM; type: functional, cell-based; conditions: Neutrophil; how it was run: as §2
Structure (SMILES),Activity [1],Activity [2],Ratio [3],Activity [4],Efficacy [5] [%],Ratio (Neutrophil),Ratio [6]
COC(=O)[C@H](CCCCN[C@@H](Cc1ccccc1)C(=O)N[C@@H](CC(C)C)C(=O)N[C@H](C=O)CCSC)NC(=O)[C@H](CCCCN[C@@H](Cc1ccccc1)C(=O)N[C@@H](CC(C)C)C(=O)N[C@H](C=O)CCSC)NC(=O)[C@H](Cc1ccccc1)NC(=O)[C@H](CC(C)C)NC(=O)[C@H](CCSC)NC=O,Active,Active,0.95,Active,40,10,0.9
COC(=O)C[C@H](NCCCC[C@H](NC(=O)[C@H](Cc1ccccc1)NC(=O)[C@H](CC(C)C)NC(=O)[C@H](CCSC)NC=O)C(=O)OC)C(=O)N[C@@H](Cc1ccccc1)C(=O)N[C@@H](CC(C)C)C(=O)N[C@H](C=O)CCSC,Active,Active,0.95,Active,20,10,0.9
COC(=O)[C@H](CCCCN[C@@H](Cc1ccccc1)C(=O)N[C@@H](CC(C)C)C(=O)N[C@H](C=O)CCSC)NC(=O)[C@H](Cc1ccccc1)NC(=O)[C@H](CC(C)C)NC(=O)[C@H](CCSC)NC=O,Active,Active,–,Active,40,10,–
COC(=O)[C@H](Cc1ccccc1)NC(=O)[C@H](CC(C)C)NC(=O)[C@H](CCSC)NC=O,–,–,1.05,–,60,–,1.05
